What was measured:
[1] = tested on: NCI-H460; assay: Antiproliferative activity against human NCI-H460 cells after 48 hrs by MTT assay; format: functional, cell-based; conditions: NCI-H460, 48 h
Outline: (§1)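 MTT read-out of antiproliferative activity across cancer lines HepG-2, NCI-H460, MGC-803, A549 and MG-63 and normal liver line HL-7702. IC50 given as mean ± S.D. of three separate experiments, each run in triplicate.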

[2] = Inhibition of TNF-alpha induced NF-kappaB activation in human A549 cells after 7 hrs by Bright-Glo luciferase reporter gene assay; format: cell-based
Outline: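 A549 cells transiently cotransfected with an NF-κB-Luc reporter and stimulated with TNF-α. Luciferase read-out of inhibition gives IC50, the mean of at least three independent experiments each with triplicates.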

[3] = tested on: A549; assay: Antiproliferative activity against human A549 cells after 48 hrs by MTT assay; format: functional, cell-based; conditions: A549, 48 h; outline: as §1
[4] = tested on: MG-63; assay: Antiproliferative activity against human MG63 cells after 48 hrs by MTT assay; format: functional, cell-based; conditions: MG-63, 48 h; outline: as §1
[5] = tested on: L02; assay: Antiproliferative activity against human HL-7702 cells after 48 hrs by MTT assay; format: functional, cell-based; conditions: L02, 48 h; outline: as §1
[6] = tested on: HepG2; assay: Antiproliferative activity against human HepG2 cells after 48 hrs by MTT assay; format: functional, cell-based; conditions: HepG2, 48 h; outline: as §1
[7] = tested on: MGC-803; assay: Antiproliferative activity against human MGC803 cells after 48 hrs by MTT assay; format: functional, cell-based; conditions: MGC-803, 48 h; outline: as §1
[8] = Homo sapiens, A549, 7 h, read-out: IC50

Row | IC50 [1] [µM] | IC50 [2, 8] [µM] | IC50 [3] [µM] | IC50 [6] [µM] | IC50 [7] [µM] | IC50 ([2]; a549) | SMILES | IC50 [4] [µM] | IC50 [5] [µM]
1 | > 50 | > 30 | > 50 | > 50 | > 50 |  | CCOP(=O)(OCC)C(Nc1ccc(CC(=O)NCCCNC(=O)[C@@]2(C)CC[C@]3(C)CC[C@]4(C)C(=CC(=O)[C@@H]5[C@@]6(C)CC[C@H](OC(C)=O)C(C)(C)[C@@H]6CC[C@]54C)[C@@H]3C2)cc1)c1cccc(Br)c1 (some centres undefined) | > 50 | > 50
2 | 30.5 | 25.1 | 33.2 | 37.1 | 36.3 |  | CCOP(=O)(OCC)C(Nc1ccc(CC(=O)NCCCCNC(=O)[C@@]2(C)CC[C@]3(C)CC[C@]4(C)C(=CC(=O)[C@@H]5[C@@]6(C)CC[C@H](O)C(C)(C)[C@@H]6CC[C@]54C)[C@@H]3C2)cc1)c1ccccc1 (some centres undefined) | 27.8 | > 50
3 | 31.7 | > 30 | 39.3 | 38.2 | 36.7 |  | CCOP(=O)(OCC)C(Nc1ccc(CC(=O)NCCCNC(=O)[C@@]2(C)CC[C@]3(C)CC[C@]4(C)C(=CC(=O)[C@@H]5[C@@]6(C)CC[C@H](OC(C)=O)C(C)(C)[C@@H]6CC[C@]54C)[C@@H]3C2)cc1)c1cccc(OC)c1 (some centres undefined) | 39.5 | > 50
4 | 46.1 | 28.2 | 36 | 40.4 | 31.1 |  | CCOP(=O)(OCC)C(Nc1ccc(CC(=O)NCCCNC(=O)[C@@]2(C)CC[C@]3(C)CC[C@]4(C)C(=CC(=O)[C@@H]5[C@@]6(C)CC[C@H](O)C(C)(C)[C@@H]6CC[C@]54C)[C@@H]3C2)cc1)c1ccccc1 (some centres undefined) | 31 | > 50
5 | 14.1 | 2.01 | 15.2 | 15.3 | 16.3 |  | CCOP(=O)(OCC)C(Nc1ccc(CC(=O)NCCCCNC(=O)[C@@]2(C)CC[C@]3(C)CC[C@]4(C)C(=CC(=O)[C@@H]5[C@@]6(C)CC[C@H](OC(C)=O)C(C)(C)[C@@H]6CC[C@]54C)[C@@H]3C2)cc1)c1ccc(OC)cc1 (some centres undefined) | 13.9 | > 50
6 | 20.3 | > 30 | 31.9 | 35.6 | 35.7 |  | CCOP(=O)(OCC)C(Nc1ccc(CC(=O)NCCCNC(=O)[C@@]2(C)CC[C@]3(C)CC[C@]4(C)C(=CC(=O)[C@@H]5[C@@]6(C)CC[C@H](O)C(C)(C)[C@@H]6CC[C@]54C)[C@@H]3C2)cc1)c1ccc(Br)cc1 (some centres undefined) | 25.1 | > 50
7 | 24 | 13.1 | 25.2 | 32.2 | 22.2 |  | CCOP(=O)(OCC)C(Nc1ccc(CC(=O)NCCCCNC(=O)[C@@]2(C)CC[C@]3(C)CC[C@]4(C)C(=CC(=O)[C@@H]5[C@@]6(C)CC[C@H](O)C(C)(C)[C@@H]6CC[C@]54C)[C@@H]3C2)cc1)c1ccc(OC)cc1 (some centres undefined) | 17.2 | > 50
8 | > 50 |  | > 50 | > 50 | > 50 | Not Active | CCOP(=O)(OCC)C(Nc1ccc(CC(=O)NCCCNC(=O)[C@@]2(C)CC[C@]3(C)CC[C@]4(C)C(=CC(=O)[C@@H]5[C@@]6(C)CC[C@H](O)C(C)(C)[C@@H]6CC[C@]54C)[C@@H]3C2)cc1)c1cccc(Br)c1 (some centres undefined) | > 50 | > 50
9 | 39.2 | 29.4 | 48.3 | 46.4 | > 50 |  | CCOP(=O)(OCC)C(Nc1ccc(CC(=O)NCCCCNC(=O)[C@@]2(C)CC[C@]3(C)CC[C@]4(C)C(=CC(=O)[C@@H]5[C@@]6(C)CC[C@H](O)C(C)(C)[C@@H]6CC[C@]54C)[C@@H]3C2)cc1)c1cccc(OC)c1 (some centres undefined) | 45.6 | > 50
10 | 29.5 | > 30 | 34 | 37.7 | 27.2 |  | CCOP(=O)(OCC)C(Nc1ccc(CC(=O)NCCCNC(=O)[C@@]2(C)CC[C@]3(C)CC[C@]4(C)C(=CC(=O)[C@@H]5[C@@]6(C)CC[C@H](OC(C)=O)C(C)(C)[C@@H]6CC[C@]54C)[C@@H]3C2)cc1)c1cccc(F)c1 (some centres undefined) | > 50 | > 50
11 | 29.4 | 17.1 | 23.1 | 36.8 | 25.7 |  | CCOP(=O)(OCC)C(Nc1ccc(CC(=O)NCCCNC(=O)[C@@]2(C)CC[C@]3(C)CC[C@]4(C)C(=CC(=O)[C@@H]5[C@@]6(C)CC[C@H](O)C(C)(C)[C@@H]6CC[C@]54C)[C@@H]3C2)cc1)c1ccc(OC)cc1 (some centres undefined) | 23.6 | > 50
12 | > 50 |  | > 50 | > 50 | > 50 | Not Active | CCOP(=O)(OCC)C(Nc1ccc(CC(=O)NCCCNC(=O)[C@@]2(C)CC[C@]3(C)CC[C@]4(C)C(=CC(=O)[C@@H]5[C@@]6(C)CC[C@H](O)C(C)(C)[C@@H]6CC[C@]54C)[C@@H]3C2)cc1)c1cccc(F)c1 (some centres undefined) | > 50 | > 50
13 | 25.2 | 16.3 | 24.9 | 29.2 | 30.9 |  | CCOP(=O)(OCC)C(Nc1ccc(CC(=O)NCCCCNC(=O)[C@@]2(C)CC[C@]3(C)CC[C@]4(C)C(=CC(=O)[C@@H]5[C@@]6(C)CC[C@H](O)C(C)(C)[C@@H]6CC[C@]54C)[C@@H]3C2)cc1)c1ccc(Br)cc1 (some centres undefined) | 24.6 | > 50
14 | 17.3 | 8.89 | 17.9 | 29.1 | 20.5 |  | CCOP(=O)(OCC)C(Nc1ccc(CC(=O)NCCCNC(=O)[C@@]2(C)CC[C@]3(C)CC[C@]4(C)C(=CC(=O)[C@@H]5[C@@]6(C)CC[C@H](O)C(C)(C)[C@@H]6CC[C@]54C)[C@@H]3C2)cc1)c1ccc(F)cc1 (some centres undefined) | 16.5 | > 50
15 | 17.1 | 28.4 | 20.5 | 23.6 | 29.9 |  | CCOP(=O)(OCC)C(Nc1ccc(CC(=O)NCCCNC(=O)[C@@]2(C)CC[C@]3(C)CC[C@]4(C)C(=CC(=O)[C@@H]5[C@@]6(C)CC[C@H](OC(C)=O)C(C)(C)[C@@H]6CC[C@]54C)[C@@H]3C2)cc1)c1ccc(Br)cc1 (some centres undefined) | 21.3 | > 50
16 | 10.2 | 11.1 | 17.3 | 19.8 | 17.4 |  | CCOP(=O)(OCC)C(Nc1ccc(CC(=O)NCCCCNC(=O)[C@@]2(C)CC[C@]3(C)CC[C@]4(C)C(=CC(=O)[C@@H]5[C@@]6(C)CC[C@H](OC(C)=O)C(C)(C)[C@@H]6CC[C@]54C)[C@@H]3C2)cc1)c1ccc(Br)cc1 (some centres undefined) | 19.2 | > 50
17 | 19.4 | 6.09 | 19.8 | 20.2 | 18.3 |  | CCOP(=O)(OCC)C(Nc1ccc(CC(=O)NCCCCNC(=O)[C@@]2(C)CC[C@]3(C)CC[C@]4(C)C(=CC(=O)[C@@H]5[C@@]6(C)CC[C@H](O)C(C)(C)[C@@H]6CC[C@]54C)[C@@H]3C2)cc1)c1ccc(F)cc1 (some centres undefined) | 12.4 | > 50

Row | SMILES | IC50 [1] [µM] | IC50 [2, 8] [µM] | IC50 [3] [µM] | IC50 [6] [µM] | IC50 [7] [µM] | IC50 ([2]; a549) | IC50 [4] [µM] | IC50 [5] [µM]
18 | CC[C@@]1(O)C(=O)OCc2c1cc1n(c2=O)Cc2cc3cc(O)ccc3nc2-1 [HYDROXYCAMPTOTHECIN] | 10.1 |  | 9.13 |  | 9.71 |  | 10.7 | 10.2

From ChEMBL document CHEMBL4382268, “Glycyrrhetinic acid derivatives containing aminophosphonate ester species as multidrug resistance reversers that block the NF-κB pathway and cell proliferation” (Bioorg Med Chem Lett, 2018)
